Screening data (PubChem)
Sampled rows, rich in hits. Any-hit rate of the full collection: about 1.8%.
eLon inh = inhibits E. coli Lon protease; P0A9M0; purified E. coli Lon protease, fluorescence polarization; inhibition, % at 7.94 µM; actives 0.42% (n = 360,000); AID 602123; in the data active = inhibition above about 13%, passing the limit was not always enough;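 also: 0% = enzyme with probe and DMSO and 100% = no enzyme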
PREPL inhibitor = inhibitors of human prolyl oligopeptidase-like enzyme PREPL | Q4J6C6 | recombinant PREPL, fluorescence polarization activity-based probe | inhibition, % at 5.96 µM | actives 0.68% (n = 320,000) | AID 2751; in the data active = inhibition above about 43%;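 also: 0% = enzyme with DMSO and 100% = wells lacking enzyme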
Target sequence (Q4J6C6 whole entry, looked up): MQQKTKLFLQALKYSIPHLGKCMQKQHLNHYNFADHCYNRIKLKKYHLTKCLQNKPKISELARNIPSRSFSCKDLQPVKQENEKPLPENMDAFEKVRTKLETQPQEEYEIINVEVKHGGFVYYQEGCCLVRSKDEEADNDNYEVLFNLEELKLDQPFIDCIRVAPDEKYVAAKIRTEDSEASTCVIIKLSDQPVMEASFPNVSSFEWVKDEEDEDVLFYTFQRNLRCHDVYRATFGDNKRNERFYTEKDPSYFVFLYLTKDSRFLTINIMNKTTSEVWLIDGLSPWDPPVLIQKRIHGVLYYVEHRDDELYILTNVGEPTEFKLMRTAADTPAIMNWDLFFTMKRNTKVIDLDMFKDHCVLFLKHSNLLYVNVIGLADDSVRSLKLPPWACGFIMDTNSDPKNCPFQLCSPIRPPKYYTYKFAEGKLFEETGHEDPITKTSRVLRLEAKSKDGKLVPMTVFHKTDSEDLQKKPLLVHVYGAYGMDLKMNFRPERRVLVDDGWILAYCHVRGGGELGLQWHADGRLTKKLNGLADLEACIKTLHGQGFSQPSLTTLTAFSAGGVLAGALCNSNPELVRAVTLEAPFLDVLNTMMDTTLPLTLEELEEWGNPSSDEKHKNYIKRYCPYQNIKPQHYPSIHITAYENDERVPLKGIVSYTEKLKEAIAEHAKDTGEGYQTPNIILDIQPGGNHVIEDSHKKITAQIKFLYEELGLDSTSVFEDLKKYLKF
Tb MetRS inh = blocks T. brucei methionyl-tRNA synthetase activity; purified T. brucei MetRS, ATP depletion, Kinase-Glo luminescence; inhibition, % at 11.9 µM; actives 0.4% (n = 360,000);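 active = inhibition above a per-plate cutoff of the control wells' mean inhibition plus 3 SD, cut at about 5.5% in these data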;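 also: 0% = DMSO wells median and 100% = median of wells with control inhibitor compound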
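Dosing: 11.9 µM compound single dose, 0.9% DMSO; Assay system: purified T. brucei MetRS enzyme; Measured by: Kinase-Glo luciferase luminescence reporting remaining unconsumed ATP; Schedule: 15 min plus 2 h at 25 °C.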
hiPSC survival = hiPSC single-cell survival enhancement; AID 602274; survival enhancement, % at 20 µM; actives 0.044% (n = 360,000); ATPlite luminescence; 100% = ROCK inhibitor wells, 0% = DMSO; in the data active = survival enhancement above about 18%;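 also: cells exposed to compounds for 16 hours before the ATP read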
MT1-MMP act inh = inhibitors of human MT1-MMP activation | P50281 | HT1080 RFP-PRO-GFP cells, GFP/RFP ratio fluorescence, overnight; percent of plate control window, DMSO zero | GFP/RFP ratio change, % at 20 µM | actives 0.061% (n = 360,000) | AID 651647;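 active = GFP/RFP ratio change of at least 30% with cell ATP level not reduced by more than half and red fluorescence within 50% of control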
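system = RFP-PRO-GFP reporter HT1080 cells | dosing = 20 µM single dose, 1% DMSO | timing = overnight cell settling, then overnight compound exposure, 37 °C, 5% CO2 | read-out basis = GFP/RFP fluorescence ratio | controls = DMSO and RFP-L50D-GFP cell wells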
SKN-1 inh = blocks SKN-1 activity in C. elegans; C. elegans VP596 Pgst-4::GFP/RFP ratio, acrylamide-induced, 24 h; inhibition, % at 21.8 µM; actives 0.49% (n = 360,000);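 active = interference check ratio from 0.5 to 1.5 plus GFP to RFP signal ratio inhibition reaching or exceeding a fixed threshold, cut at about 30% in these data, passing the limit was not always enough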
Tb MetRS conf = Trypanosoma brucei MetRS inhibition confirmed | shares compounds with Tb MetRS inh | T. brucei MetRS enzyme, luminescence (ATP depletion) | inhibition, % at 11.9 µM | actives 93% (n = 1,400) | AID 624412; in the data active = inhibition above about 7%
Jurkat cytotox = kills Jurkat cells in T. brucei MetRS counterscreen; actives 12% (n = 1,400); inhibition, % at 8.3 µM; shares compounds with Tb MetRS inh; Jurkat cells viability, ATP luminescence; in the data active = inhibition above about 15%;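 also: 0% = vehicle and 100% = reference inhibitor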
Tb MetRS inh FP = inhibits T. brucei methionyl tRNA synthetase in orthogonal FP test | shares compounds with Tb MetRS inh | purified T. brucei MetRS, fluorescence polarization | inhibition, % at 11.9 µM | actives 44% (n = 1,400); in the data active = inhibition above about 17%;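 also: 0% = vehicle wells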
MT1-MMP act val = validation of inhibitors of human MT1-MMP activation; shares compounds with MT1-MMP act inh; HT1080 RFP-PRO-GFP cells, GFP and RFP fluorescence ratio, overnight; inhibition, % at 20 µM; actives 10% (n = 200);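 active = inhibition of at least 50% in the primary cell screen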
* marks the source's active call; other numbers are inactive results.

Results for COC(=O)C1C2c3ccccc3C(c3ccccc32)C1(C)C(=O)OC (stereo not given) ?
eLon inh: -2; Tb MetRS inh: 0; hiPSC survival: -3; MT1-MMP act inh: -2; SKN-1 inh: -2

How did COC(=O)C1=C(c2ccc(OC(F)(F)F)cc2)C[C@@H]2CC[C@H]1N2C(=O)NCCNC(C)=O do in these assays?
eLon inh: -4; PREPL inhibitor: 0; Tb MetRS inh: 0; hiPSC survival: 0; MT1-MMP act inh: -1; SKN-1 inh: 17

How did CCCC(C)C1(CC)C(=O)NC(=Nc2ccccc2)NC1=O (stereo not given) do in these assays?
eLon inh: -5; PREPL inhibitor: 0; Tb MetRS inh: 8.7*; hiPSC survival: -2; MT1-MMP act inh: -2; SKN-1 inh: -8; Tb MetRS conf: 18*; Jurkat cytotox: 5; Tb MetRS inh FP: 9

How did CN1C(=O)N(C)C(=O)C2(Cc3cc(NC(=O)c4ccc(F)cc4)ccc3N3CCCC32)C1=O (stereo not given) do in these assays?
eLon inh: -24; PREPL inhibitor: 13; Tb MetRS inh: 0; hiPSC survival: 0; MT1-MMP act inh: -1; SKN-1 inh: -8

What do the screens show for `NC(=O)OCCSc1nnc(-c2cccc(C(N)=S)c2)o1`?
eLon inh: 2; PREPL inhibitor: -4; Tb MetRS inh: 16*; hiPSC survival: 0; MT1-MMP act inh: 6; SKN-1 inh: -8; Tb MetRS conf: 10*; Jurkat cytotox: 1; Tb MetRS inh FP: 0

What do the screens show for `COc1cc2c(cc1OC)-c1c3c(cc4c1[C@@H](C2)N(C)CC4)OCO3`?
eLon inh: 3; PREPL inhibitor: 20; Tb MetRS inh: 0; hiPSC survival: -4; MT1-MMP act inh: 33*; SKN-1 inh: 1; MT1-MMP act val: 2

Results for O=C(O)c1cccc2c1NC(C(=O)O)C1CC(Sc3ccccc3[N+](=O)[O-])C(Cl)C21 (stereo not given) ?
eLon inh: 15; PREPL inhibitor: 33; Tb MetRS inh: 1; hiPSC survival: 1; MT1-MMP act inh: 38*; SKN-1 inh: 7; MT1-MMP act val: 0

How did CCOC(=O)c1c(C)n(Cc2ccccc2)c2ccc(OCC(O)CNC(C)(C)C)cc12 (stereo not given) do in these assays?
eLon inh: -8; PREPL inhibitor: 19; Tb MetRS inh: -1; hiPSC survival: 0; MT1-MMP act inh: 5; SKN-1 inh: 5

How did COC(=O)C1=C(c2ccc(OC(F)(F)F)cc2)C[C@@H]2CC[C@H]1N2C(=O)NCCc1ccccc1 do in these assays?
eLon inh: -6; PREPL inhibitor: 8; Tb MetRS inh: 0; hiPSC survival: -4; MT1-MMP act inh: 31*; SKN-1 inh: -5; MT1-MMP act val: 2

What do the screens show for `CCCC1(CCC)C(=O)NC(=Nc2ccccc2)NC1=O`?
eLon inh: -7; PREPL inhibitor: 7; Tb MetRS inh: 12*; hiPSC survival: -1; MT1-MMP act inh: 4; SKN-1 inh: 4; Tb MetRS conf: 19*; Jurkat cytotox: -6; Tb MetRS inh FP: 7

What do the screens show for `O=C1NC(=O)N(CCc2ccc(F)cc2)C(=O)/C1=C/c1cccs1`?
eLon inh: -70; PREPL inhibitor: 3; Tb MetRS inh: -1; hiPSC survival: 0; MT1-MMP act inh: -4; SKN-1 inh: 15

What do the screens show for `COc1cc2c(cc1OC)-c1c(OC)c(OC)cc3c1C(C2)N(C)CC3` (stereo not given)?
eLon inh: -5; PREPL inhibitor: 11; Tb MetRS inh: -1; hiPSC survival: 0; MT1-MMP act inh: 9; SKN-1 inh: 12

How did CCn1nc(/C=C/c2ccccc2)nc2c(=O)n(C)c(=O)nc1-2 do in these assays?
eLon inh: -6; Tb MetRS inh: 18*; hiPSC survival: -1; MT1-MMP act inh: -2; SKN-1 inh: -3; Tb MetRS conf: 36*; Jurkat cytotox: 57*; Tb MetRS inh FP: 6

What do the screens show for `C=CCN1C(=O)/C(=C/c2cccs2)C(=O)NC1=S`?
eLon inh: -20; PREPL inhibitor: -8; Tb MetRS inh: 0; hiPSC survival: 1; MT1-MMP act inh: 35*; SKN-1 inh: 15; MT1-MMP act val: 8

Results for N#Cc1cc2c(nc1SCC(=O)Nc1ccc(Cl)cc1)C1CCN2CC1 ?
eLon inh: -7; PREPL inhibitor: 25; Tb MetRS inh: 9.2*; hiPSC survival: -1; MT1-MMP act inh: -13; SKN-1 inh: 13; Tb MetRS conf: 15*; Jurkat cytotox: 20*; Tb MetRS inh FP: 9

How did CCCCCCC(=O)c1c(O)n(-c2ccc(OC)cc2)c(=O)[nH]c1=O (tested in a mixture with another compound) do in these assays?
eLon inh: -11; PREPL inhibitor: 4; Tb MetRS inh: 0; hiPSC survival: 0; MT1-MMP act inh: 0; SKN-1 inh: 16

Results for CCCC(C)C1(CC)C(=O)NC(=Nc2ccc(F)cc2)NC1=O (stereo not given) ?
eLon inh: 5; PREPL inhibitor: 10; Tb MetRS inh: 1; hiPSC survival: 0; MT1-MMP act inh: -5; SKN-1 inh: -3

How did Cc1cccc(N=C2c3cc([N+](=O)[O-])ccc3-c3c2cc([N+](=O)[O-])cc3[N+](=O)[O-])c1 do in these assays?
eLon inh: 2; Tb MetRS inh: 0; hiPSC survival: -1; MT1-MMP act inh: 15; SKN-1 inh: -10

How did Clc1ccc(COC(Cn2ccnc2)c2ccc(Cl)cc2Cl)c(Cl)c1 (stereo not given) do in these assays?
eLon inh: 9; PREPL inhibitor: 10; Tb MetRS inh: 42*; hiPSC survival: 2; MT1-MMP act inh: -8; SKN-1 inh: 7; Tb MetRS conf: 58*; Jurkat cytotox: 13; Tb MetRS inh FP: 46*

Results for CC[n+]1c(/C=C/N(C)c2ccccc2)sc2ccc(Cl)cc21 ?
eLon inh: 5; PREPL inhibitor: -39; Tb MetRS inh: -1; hiPSC survival: -2; MT1-MMP act inh: 52*; SKN-1 inh: 48; MT1-MMP act val: 47
